# This is a sample that favours compounds with a hit; in the whole collection about 2% have one here.
# FN deposition inh – inhibitors of fibronectin matrix deposition, primary screen, AH1F cells, Alexa488-fibronectin fluorescence, plate reader; AID 743247, 2014; AH1F fibroblasts, overnight; 0.086% of 350,000 active; inhibition, % at 12.6 µM;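 active = mean inhibition across replicates of 30% or more, regardless of how many single replicates reach that level; inconclusive = mean under 30% yet at least half of replicates reach 30%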;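 also: positive control wells lacked labelled fibronectin entirely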
#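 Material – AH1F fibroblast monolayer, labelled fibronectin deposition · Reagent – labelled fibronectin 24 nM · Timing – 1 h adhesion, overnight exposure · Measured by – fluorescence at 485 nm excitation, 525 nm emission · Read-out – inhibition of fibronectin deposition signal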
# DENV2 CPE – inhibitors of DENV2 cytopathic effect, primary screen, cell-based, plate reader, single concentration; DENV2-infected cells, cytopathic effect rescue; CPE inhibition, % at 9.99 µM; 1.7% of 350,000 active; AID 651640, 2012; in the data active = CPE inhibition above about 20%, passing the limit was not always enough; inconclusive = no clear call, values can overlap the other calls; tested in BHK-21 cells;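 also: 0% = median of neutral control wells and 100% = median of positive control wells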
# CaV13 FRET inh – Disruptors of the CACNA1D IQ motif to Ca2+-dependent inactivation inhibitor domain association, primary screening, Förster resonance energy transfer in intact living … | inhibition, % at 12.3 µM | HEK cells, CFP/YFP FRET ICDI-IQ, plate reader, 10 min; percent FRET-ratio fall versus neutral wells | 0.098% of 340,000 active;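 active = mean replicate inhibition of at least 30% and at least 1% of replicates passing that level; inconclusive = only one of the two criteria is met; inactive = neither criterion is met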;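 also: 0% = median of the neutral control wells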
# XiGFP reactiv – activators of inactive X chromosome reactivation, primary screen, imaging, XiGFP fibroblasts, GFP high-content imaging, set 2 | XiGFP mouse fibroblasts, % GFP-positive cells imaging, 3 d; cells co-treated with 5-aza-dC sensitizer; scaled so ellipticine positive control = 100% | activation, % at 7.58 µM | 0.055% of 360,000 active;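 active = mean normalized replicate activation at least 10% and every replicate at or above 10%; inconclusive = only one of the two criteria met; inactive = mean below 10% and not all replicates reach 10%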;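 also: 0% = median of on-plate neutral control wells and 100% = ellipticine 6 µM median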
#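 material = 68-5-11 XiGFP fibroblast line | medium = DMEM plus 5-aza-dC sensitizer | schedule = 3 days compound exposure | benchmarks = positive control ellipticine, 6 µM final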
# CASP6 VEID inh – human caspase-6 inhibitors, primary screen, biochemical, VEID-R110 fluorescence, single point, set 2; P55212; purified caspase-6, Z-VEID-R110 cleavage fluorescence; inhibition, % at 12.5 µM; 0.53% of 350,000 active; AID 686996, 2013;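 active = mean inhibition across replicates at least about 35%, with every replicate also reaching that limit, limit read from the data; inconclusive = only one of the two criteria met; inactive = neither criterion met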;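 also: 0% = median of neutral control wells and 100% = no fluorescence left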
# Target sequence (P55212 24-179 limits assumed): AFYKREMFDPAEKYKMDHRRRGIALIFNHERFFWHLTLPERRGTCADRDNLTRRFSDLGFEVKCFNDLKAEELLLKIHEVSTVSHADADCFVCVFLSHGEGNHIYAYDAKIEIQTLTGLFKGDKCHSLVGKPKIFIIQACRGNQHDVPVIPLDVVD
# Target sequence (P55212 194-293 limits assumed): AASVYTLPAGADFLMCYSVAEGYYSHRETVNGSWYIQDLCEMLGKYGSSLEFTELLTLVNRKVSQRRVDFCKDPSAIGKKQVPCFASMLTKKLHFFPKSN
# The depositor's hits bear a star; ? = inconclusive; nt = not tested or not shown; + = active, no number; ! = a repeat was not active.
SMILES,FN deposition inh,DENV2 CPE,CaV13 FRET inh,XiGFP reactiv,CASP6 VEID inh
CO[C@@H]1CN(C)C(=O)c2ccc(NC(=O)Nc3cccc(F)c3)cc2OC[C@@H](C)N(C(=O)Nc2c(C)noc2C)C[C@H]1C,-30,63*,nt,0,-2
CN(CC(=O)Nc1ccccc1Cl)C(=O)COC(=O)c1ccc(Cl)cc1[N+](=O)[O-],-4,-1,-6,0,0
CC[C@]12c3[nH]c4cc(CCC(=O)N(C)C)ccc4c3CCN1C(=O)[C@@H](CC(=O)NCCC1=CCCCC1)C[C@@H]2C(=O)N1CCN(C(=O)c2ccco2)CC1,1,25*,-4,?,1
NC(=O)c1c(NC(=O)c2ccccc2)sc2c1CCN(Cc1ccccc1)C2,-11,-6,+,44*,0
CC1CCN(C(=O)COC(=O)c2ccc([N+](=O)[O-])o2)CC1,-8,4,-8,0,52*
COc1cccc(N2CC(C(=O)Nc3nnc(SCCC4OCCO4)s3)CC2=O)c1 (stereo not drawn),1,93*,-3,0,0
C[C@H]1CN([C@@H](C)CO)C(=O)c2cccc(NS(=O)(=O)c3ccccc3)c2O[C@H]1CN(C)Cc1ccc(C(=O)O)cc1,-6,-1,nt,0,3
CCCCC1OC2(C)OC(=N)C1(C#N)C(C#N)(C#N)C2c1ccccc1 (stereo not drawn),7,73*,-5,0,1
C[C@H]1CN([C@@H](C)CO)C(=O)Cc2cc(NS(=O)(=O)c3cn(C)cn3)ccc2O[C@H]1CN(C)C(=O)Nc1ccc(C(F)(F)F)cc1,nt,14,nt,-1,1
CCOC(=O)c1sc(/N=C/N(C)C)c(C(=O)OCC)c1C,3,nt,-7,nt,nt
COc1cc(/C=C2\CC/C(=C\c3cc(OC)c(O)c(OC)c3)C2=O)cc(OC)c1O,1,7,-5,4,49*
CCCNC(=O)C[C@@H]1CC[C@@H]2[C@H](COC[C@@H](O)CN2Cc2cccc(F)c2)O1,-1,12,nt,0,-1
Nc1nc(-c2ccccc2)[nH]c(=O)c1N=O,1,13,-5,0,49*
COc1ccc(NC(=O)Nc2cccc3c2O[C@@H](CN(C)Cc2ccccc2)[C@@H](C)CN([C@H](C)CO)C3=O)cc1,nt,-1,nt,-1,nt
O=C(CCC(=O)c1cccs1)NCc1ccncc1,4,5,-5,0,1
CCN(CC(=O)Nc1c(F)cccc1F)C(=O)c1ccc(COc2ccccc2)cc1,-7,89*,-4,0,-5
O=C(NC[C@H]1CC[C@H]2[C@H](CN2Cc2cccc(Cl)c2)O1)C1CCOCC1,nt,58*,nt,nt,1
O=C1C[C@@H](c2ccccc2)C(=O)N[C@@H](c2ccccc2)C/C=C\C[C@@H](c2ccccc2)N1,11,nt,nt,0,nt
C[C@H](CO)N1C[C@H](C)[C@@H](CN(C)C(=O)C2CC2)Oc2ncc(C#CC3(O)CCCC3)cc2C1=O,nt,nt,nt,-1,nt
CCN1C[C@@H]2[C@@H]3C(=O)N(C)C(=O)[C@@H]3[C@](CC)(C(=O)OC)N2C1=NC,-5,2,-5,0,9
CN(C)CC(=O)Nc1ccc2c(c1)[C@H]1C[C@@H](CC(=O)NCc3ccccc3)O[C@H](CO)[C@H]1O2,-21,21*,nt,1,-1
COc1cc(N2CCCC2)c(OC)cc1/C=C1/NC(=S)NC1=O,-18,nt,-15,71*,nt
CCCC#Cc1ccc([C@@H]2[C@@H](CO)N3C(=O)CN(C(=O)Nc4cc(F)ccc4F)C[C@H]23)cc1,nt,nt,nt,1,nt
CCC(=O)Nc1ccc2c(c1)C(=O)N(C)C[C@@H](OC)[C@H](C)CN(C(=O)c1ccccn1)[C@@H](C)CO2,3,27*,nt,0,0
CCC(=O)N1CCC2(CC1)CN(C(=O)Cc1ccccc1)[C@@H](CO)c1c2c2ccc(OC)cc2n1C,nt,1,nt,0,0
SMILES,FN deposition inh,DENV2 CPE,CaV13 FRET inh,XiGFP reactiv,CASP6 VEID inh
Cc1noc(C)c1S(=O)(=O)Nc1ccc2c(c1)CC(=O)N([C@@H](C)CO)C[C@H](C)[C@H](CN(C)Cc1ccc(C(=O)Nc3ccccc3N)cc1)O2,nt,61*,nt,1,6
O=C(O)/C(=C\c1cccc(O)c1)c1ccc(S(=O)(=O)N2CCCC2)s1,-3,-1,-17,0,58*
CN1C(=O)c2cc(NC(=O)c3cccc(F)c3)ccc2OC[C@H]2O[C@H](CC(=O)N3CCc4ccccc4C3)CC[C@@H]21,30,78*,nt,0,-3
O=C(NC1CC1)c1cc(Cl)nc2ccccc12,12,0,-6,0,1
COCC(=O)N1CC[C@H]2[C@H](CO)Nc3ccc(C#Cc4ccc(OC)cc4)cc3[C@H]21,18,29*,nt,0,0
O=C(OCCOc1ccccc1)c1cc(S(=O)(=O)N2CCOCC2)ccc1Cl,-3,-4,-6,0,2
Cc1cccc(NC(=S)N/N=C/c2ccc([N+](=O)[O-])s2)c1,3,nt,-6,nt,nt
C[C@H](CO)N1C[C@H](C)[C@@H](CN(C)C(=O)C2CC2)Oc2cc(-c3ccccc3F)ccc2S1(=O)=O,nt,-3,nt,1,-4
O=C(NC1CCN(Cc2ccccc2)CC1)c1ccc(CS(=O)c2ccc(F)cc2)o1 (stereo not drawn),1,9,-3,0,-10
O=C(N[C@H]1CC[C@@H](CCNC(=O)C2CCCC2)O[C@H]1CO)c1ccccn1,8,44*,nt,0,-2
COc1ccc(NC(=O)Nc2ccc3c(c2)C(=O)N([C@H](C)CO)C[C@@H](C)[C@@H](CN(C)C(=O)C2CCCCC2)OCCCC[C@H](C)O3)cc1,nt,46*!,-6,0,-2
COc1cccc(-c2ccc3c(c2)[C@@H]2[C@@H](CCN2S(=O)(=O)c2cccc(OC)c2)[C@@H](CO)N3)c1,38*,-15,nt,0,1
CCN(CC(=O)Nc1c(F)cccc1F)C(=O)/C=C/c1ccc2c(c1)OCO2,-2,84*,-5,0,-1
Cc1cc2c(=O)n(C)c(SCC(=O)Nc3cccc(F)c3)nc2s1,-4,2,-3,nt,0
CCOC(=O)C1=c2/c(=C/c3ccncc3)c(N)c(C(=O)OC)n2C(=O)C(c2ccncc2)S1 (stereo not drawn),6,3,-2,116*,2
